Measurements: ChEMBL document CHEMBL1131213, “Novel euglycemic and hypolipidemic agents. 1” (J Med Chem, 1998)

Assays:
Mus musculus [1] = test: Percent reduction in blood glucose is evaluated in db/db mice for euglycemic and hypolipidemic activities at a dose of 200 mg/kg
Mus musculus [2] = test: Percent reduction in triglyceride (TG) after 9 days of dosing in db/db is evaluated in mice for euglycemic and hypolipidemic activities at a dose of 200 mg/kg
Mus musculus [3] = test: Percent reduction in triglyceride (TG) after 9 days of dosing in db/db is evaluated in mice for euglycemic and hypolipidemic activities at a dose of 100 mg/kg
Mus musculus [4] = test: Percent reduction in blood glucose is evaluated in db/db mice for euglycemic and hypolipidemic activities at a dose of 100 mg/kg
Rattus norvegicus [5] = test: Tissue level at 10 mg/kg/po in wistar rats in blood; format: ADME, organism-based; details: in vivo
Method in brief: (§1)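 Wistar rats, two per drug, given 10 mg/kg orally and sacrificed at plasma tmax. Blood/plasma drawn just before sacrifice. Tissues perfused with phosphate buffer pH 5.8 and homogenized 1:4 in buffer. Drug measured by HPLC and reported as µg/g wet tissue. Ratios are tissue over plasma.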

Rattus norvegicus [6] = test: Tissue level at 10 mg/kg/po in wistar rats in liver; format: ADME, organism-based; details: in vivo
Method in brief: as §1

Rattus norvegicus [7] = test: Tissue level at 10 mg/kg/po in wistar rats in brown fat; format: ADME, organism-based; details: in vivo
Method in brief: as §1

Rattus norvegicus [8] = test: Tissue level at 10 mg/kg/po in wistar rats in subcutaneous fat; format: ADME, organism-based; details: in vivo
Method in brief: as §1

Rattus norvegicus [9] = test: Tissue level at 10 mg/kg/po in wistar rats in plasma; format: ADME, organism-based; details: in vivo
Method in brief: as §1

Mus musculus [10] = test: Percent reduction in triglyceride (TG) after 9 days of dosing in db/db is evaluated in mice for euglycemic and hypolipidemic activities
[11] = Ratio between level in skeletal muscle to that of the level in plasma; format: ADME
Method in brief: as §1

[12] = Ratio between level in subcutaneous fat to that of the level in plasma; format: ADME
Method in brief: as §1

Rattus norvegicus [13] = test: Tissue level at 10 mg/kg/po in wistar rats in skeletal muscle; format: ADME, organism-based; details: in vivo
Method in brief: as §1

[14] = Pharmacokinetic Parameter [tmax(h)] was evaluated at 10 mg/kg (p.o.) in Wistar rats; format: ADME, organism-based; design: dose 10 mg/kg, route oral; details: rat, in vivo, po
Method in brief: (§2)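 Wistar rats (175-200 g), fasted 12 h, water free, fed 3 h post-dose. Single 10 mg/kg oral dose as 0.5% CMC suspension. Orbital sinus blood taken at 0, 0.5, 1, 2, 3, 5, 8, 12 and 24 h. Plasma assayed by reverse-phase C18 HPLC with fluorescence detection. Noncompartmental analysis gave AUC0-∞, Kel, t1/2, Cmax and tmax.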

[15] = Ratio between level in heart to that of the level in plasma; format: ADME
Method in brief: as §1

[16] = Pharmacokinetic Parameter (Cmax) was evaluated at 10 mg/kg (p.o.) in Wistar rats; format: ADME, organism-based; design: dose 10 mg/kg, route oral; details: rat, in vivo, po
Method in brief: as §2

Mus musculus [17] = test: Percent reduction in blood glucose is evaluated in db/db mice for euglycemic and hypolipidemic activities at a dose of 10 mg/kg
[18] = Ratio between level in blood to that of the level in plasma; format: ADME
Method in brief: as §1

[19] = Pharmacokinetic Parameter [Area under curve (AUC)] was evaluated at 10 mg/kg (p.o.) in Wistar rats; format: ADME, organism-based; design: dose 10 mg/kg, route oral; details: rat, in vivo, po
Method in brief: as §2

[20] = Pharmacokinetic Parameter (half-life) was evaluated at 10 mg/kg (p.o.) in Wistar rats; format: ADME, organism-based; design: dose 10 mg/kg, route oral; details: rat, in vivo, po
Method in brief: as §2

[21] = Pharmacokinetic Parameter [Kel(1/h)] was evaluated at 10 mg/kg (p.o.) in Wistar rats; format: ADME, organism-based; design: dose 10 mg/kg, route oral; details: rat, in vivo, po
Method in brief: as §2

[22] = Ratio between level in brown fat to that of the level in plasma; format: ADME
Method in brief: as §1

Rattus norvegicus [23] = test: Tissue level at 10 mg/kg/po in wistar rats in heart; format: ADME, organism-based; details: in vivo
Method in brief: as §1

[24] = Ratio between level in liver to that of the level in plasma; format: ADME, tissue-based
Method in brief: as §1

[25] = Pharmacokinetic parameter [area under curve (AUC)] was evaluated at 10 mg/kg (p.o.) in Wistar rats; format: ADME, organism-based; design: dose 10 mg/kg, route oral; details: rat, in vivo, po
Method in brief: as §2

[26] = Pharmacokinetic parameter (half-life) was evaluated at 10 mg/kg (p.o.) in Wistar rats; format: ADME, organism-based; design: dose 10 mg/kg, route oral; details: rat, in vivo, po
Method in brief: as §2

[27] = Pharmacokinetic parameter (tmax(h)) was evaluated at 10 mg/kg (p.o.) in Wistar rats; format: ADME, organism-based; design: dose 10 mg/kg, route oral; details: rat, in vivo, po
Method in brief: as §2

[28] = Pharmacokinetic parameter (Cmax) was evaluated at 10 mg/kg (p.o.) in Wistar rats; format: ADME, organism-based; design: dose 10 mg/kg, route oral; details: rat, in vivo, po
Method in brief: as §2

[29] = Pharmacokinetic parameter [Kel(1/h)] was evaluated at 10 mg/kg (p.o.) in Wistar rats; format: ADME, organism-based; design: dose 10 mg/kg, route oral; details: rat, in vivo, po
Method in brief: as §2

Mus musculus [30] = test: Percent reduction in triglyceride (TG) after 9 days of dosing in db/db is evaluated in mice for euglycemic and hypolipidemic activities at a dose of 10 mg/kg

## O=C1NC(=O)C(Cc2ccc(OCCN3CCc4ccccc43)cc2)S1 (stereo unspecified)
Mus musculus [1]
  Reduction: 33%
Mus musculus [2]
  Reduction: 79%

## COC(=O)C(N)Cc1cn(CCOc2ccc(/C=C3\SC(=O)NC3=O)cc2)c2ccccc12 (stereo unspecified)
Mus musculus [3]
  Reduction: 64%
Mus musculus [4]
  Reduction: 27%

## O=C1NC(=O)/C(=C/c2ccc(OCCN3CCc4ccccc43)cc2)S1
Mus musculus [1]
  Reduction: 61%
Mus musculus [2]
  Reduction: 83%

## O=C1NC(=O)/C(=C/c2ccc(OCCn3cnc4ccccc43)cc2)S1
Mus musculus [1]
  Reduction: 33%
Mus musculus [2]
  Reduction: 76%

## O=C1NC(=O)/C(=C/c2ccc(OCCn3ccc4cc(Cl)ccc43)cc2)S1
Mus musculus [1]
  Reduction: 39%
Mus musculus [2]
  Reduction: 11%

## O=C1NC(=O)/C(=C/c2ccc(OCCn3c(C(=O)O)cc4ccccc43)cc2)S1
Mus musculus [1]
  Reduction: 12%
Mus musculus [2]
  Reduction: 0%

## O=C1NC(=O)/C(=C\c2ccc(OCCn3c4ccccc4c4ccccc43)cc2)S1
Mus musculus [3]
  Reduction: 44%
Mus musculus [4]
  Reduction: 0%

## CN(CCOc1ccc(CC2SC(=O)NC2=O)cc1)c1ccccn1.O=C(O)/C=C\C(=O)O (stereo unspecified) [ROSIGLITAZONE MALEATE]
Rattus norvegicus [5]
  Concentration: 13800 ng/mL
Rattus norvegicus [6]
  Concentration: 10.9 µg/g
Rattus norvegicus [7]
  Concentration: 2.1 µg/g
Rattus norvegicus [8]
  Concentration: 14.32 µg/g
Rattus norvegicus [9]
  Concentration: 27200 ng/mL
Mus musculus [10]
  Reduction: 37%
[11]
  Kp: 0.03
[12]
  Kp: 0.53
Rattus norvegicus [13]
  Concentration: 0.87 µg/g
[14]
  Tmax: 0.5 h
[15]
  Kp: 0.06
[16]
  Cmax: 29400 ng/mL
Mus musculus [17]
  Reduction: 55%
[18]
  blood plasma ratio: 0.51
[19]
  AUC: 59200 ng·h/mL
[20]
  half-life: 1.02 h
[21]
  k el: 0.0002 s⁻¹
[22]
  Kp: 0.08
Rattus norvegicus [23]
  Concentration: 1.63 µg/g
[24]
  Kp: 0.4

## O=C1NC(=O)C(Cc2ccc(OCCn3ccc4ccccc43)cc2)S1 (stereo unspecified)
[25]
  AUC: 129000 ng·h/mL
Rattus norvegicus [5]
  Concentration: 7240 ng/mL
Rattus norvegicus [6]
  Concentration: 10.01 µg/g
Mus musculus [3]
  Reduction: 77%
Rattus norvegicus [7]
  Concentration: 1.23 µg/g
Rattus norvegicus [8]
  Concentration: 1.5 µg/g
Rattus norvegicus [9]
  Concentration: 11800 ng/mL
Mus musculus [4]
  Reduction: 74%
[11]
  Kp: 0.07
[12]
  Kp: 0.13
Rattus norvegicus [13]
  Concentration: 0.85 µg/g
[26]
  half-life: 3.28 h
[15]
  Kp: 0.21
[18]
  blood plasma ratio: 0.62
[27]
  Tmax: 3.67 h
[28]
  Cmax: 14500 ng/mL
[29]
  k el: 6.94e-05 s⁻¹
[22]
  Kp: 0.1
Rattus norvegicus [23]
  Concentration: 2.45 µg/g
[24]
  Kp: 0.85

## O=C1NC(=O)/C(=C/c2ccc(OCCn3ccc4ccccc43)cc2)S1
Mus musculus [10]
  Reduction: 37%
Mus musculus [1]
  Reduction: 33%

## Cc1c(C)n(CCOc2ccc(/C=C3\SC(=O)NC3=O)cc2)c2ccccc12
Mus musculus [1]
  Reduction: 40%
Mus musculus [2]
  Reduction: 2%

## O=C1NC(=O)/C(=C/c2ccc(OCCn3ccnc3)cc2)S1
Mus musculus [1]
  Reduction: 13%
Mus musculus [2]
  Reduction: 72%

## CCOC(=O)c1cc2ccccc2n1CCOc1ccc(/C=C2\SC(=O)NC2=O)cc1
Mus musculus [1]
  Reduction: 0%
Mus musculus [2]
  Reduction: 13%

## O=C1NC(=O)/C(=C/c2ccc(OCCn3ccc4cccnc43)cc2)S1
Mus musculus [1]
  Reduction: 36%
Mus musculus [2]
  Reduction: 79%

## Cc1c(C)c2c(c(C)c1O)CCC(C)(COc1ccc(CC3SC(=O)NC3=O)cc1)O2 (stereo unspecified) [TROGLITAZONE]
Mus musculus [17]
  Reduction: 41%

## CN(CCOc1ccc(CC2SC(=O)NC2=O)cc1)c1ccccn1 (stereo unspecified) [ROSIGLITAZONE]
Mus musculus [3]
  Reduction: 46%
Mus musculus [4]
  Reduction: 71%
Mus musculus [1]
  Reduction: 67%
Mus musculus [17]
  Reduction: 100%
Mus musculus [2]
  Reduction: 55%
Mus musculus [30]
  Reduction: 46%

## CN(CCOc1ccc(/C=C2\SC(=O)NC2=O)cc1)c1ccccn1
Mus musculus [3]
  Reduction: 32%
Mus musculus [4]
  Reduction: 56%
Mus musculus [17]
  Reduction: 56%
Mus musculus [30]
  Reduction: 32%

## O=C1NC(=O)C(Cc2ccc(OCCn3ccc4cccnc43)cc2)S1 (stereo unspecified)
Mus musculus [1]
  Reduction: 33%
Mus musculus [2]
  Reduction: 74%

## O=C1NC(=O)C(Cc2ccc(OCCn3c4ccccc4c4ccccc43)cc2)S1 (stereo unspecified)
Mus musculus [3]
  Reduction: 21%
Mus musculus [4]
  Reduction: 0%

## Cc1cc2ccccc2n1CCOc1ccc(/C=C2\SC(=O)NC2=O)cc1
Mus musculus [1]
  Reduction: 16%
Mus musculus [2]
  Reduction: 41%
